Assay results from ChEMBL document CHEMBL3616464, “One-pot synthesis of podophyllotoxin-thiourea congeners by employing NH₂SO₃H/NaI: Anticancer activity, DNA topoisomerase-II inhibition, and apoptosis inducing agents” (Bioorg Med Chem Lett, 2015).
Calls of active or inactive are those of the source. The rule behind the calls is not given here.

Key:
[1] = system: HGC; assay: Cytotoxicity against human HGC cells at 100 uM after 48 hrs by MTT assay; type: functional, cell-based
[2] = system: MDA-MB-231; assay: Cytotoxicity against human MDA-MB-231 cells at 100 uM after 48 hrs by MTT assay; type: functional, cell-based
[3] = system: A549; assay: Cytotoxicity against human A549 cells at 100 uM after 48 hrs by MTT assay; type: functional, cell-based
[4] = system: LNCaP; assay: Cytotoxicity against human LNCAP cells at 100 uM after 48 hrs by MTT assay; type: functional, cell-based
[5] = system: DU-145; assay: Cytotoxicity against human DU145 cells at 100 uM after 48 hrs by MTT assay; type: functional, cell-based
[6] = system: A549; assay: Cytotoxicity against human A549 cells after 48 hrs by MTT assay; type: functional, cell-based; conditions: A549, 48 h
[7] = system: DU-145; assay: Cytotoxicity against human DU145 cells after 48 hrs by MTT assay; type: functional, cell-based; conditions: DU-145, 48 h
[8] = system: MDA-MB-231; assay: Cytotoxicity against human MDA-MB-231 cells after 48 hrs by MTT assay; type: functional, cell-based; conditions: MDA-MB-231, 48 h
[9] = Therapeutic index, ratio of IC50 for human RWPE1 cells to IC50 for human DU145 cells; type: cell-based; conditions: RWPE1 cells versus DU145 cells, read-out: Ratio IC50
Procedure, shortened: (§1)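 Selectivity expressed as the fold by which the IC50 in normal prostate epithelial RWPE-1 cells exceeds the IC50 in the prostate cancer line (DU-145 or LNCaP).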

[10] = system: LNCaP; assay: Cytotoxicity against human LNCAP cells after 48 hrs by MTT assay; type: functional, cell-based
[11] = Cytotoxicity against human HGC cells after 48 hrs by MTT assay; type: functional, cell-based
[12] = Cytotoxicity against human RWPE1 cells after 48 hrs by MTT assay; type: cell-based; conditions: RWPE-1, 48 h
[13] = Therapeutic index, ratio of IC50 for human RWPE1 cells to IC50 for human LNCAP cells; type: cell-based; conditions: RWPE1 cells versus LNCAP cells, read-out: Ratio IC50; procedure, shortened: as §1
[14] = Cytotoxicity against human RWPE1 cells at 100 uM after 48 hrs by MTT assay; type: cell-based; conditions: rwpe-1, 48 h
[15] = target: DNA topoisomerase 2-alpha (Homo sapiens) (UniProt P11388); assay: Inhibition of topoisomerase-2 (unknown origin) using kDNA assessed as increase of catenated kDNA level at 100 uM after 10 mins using ethidium bromide staining by agarose gel electrophoresis
Sequence of DNA topoisomerase 2-alpha (Homo sapiens) (P11388 whole entry): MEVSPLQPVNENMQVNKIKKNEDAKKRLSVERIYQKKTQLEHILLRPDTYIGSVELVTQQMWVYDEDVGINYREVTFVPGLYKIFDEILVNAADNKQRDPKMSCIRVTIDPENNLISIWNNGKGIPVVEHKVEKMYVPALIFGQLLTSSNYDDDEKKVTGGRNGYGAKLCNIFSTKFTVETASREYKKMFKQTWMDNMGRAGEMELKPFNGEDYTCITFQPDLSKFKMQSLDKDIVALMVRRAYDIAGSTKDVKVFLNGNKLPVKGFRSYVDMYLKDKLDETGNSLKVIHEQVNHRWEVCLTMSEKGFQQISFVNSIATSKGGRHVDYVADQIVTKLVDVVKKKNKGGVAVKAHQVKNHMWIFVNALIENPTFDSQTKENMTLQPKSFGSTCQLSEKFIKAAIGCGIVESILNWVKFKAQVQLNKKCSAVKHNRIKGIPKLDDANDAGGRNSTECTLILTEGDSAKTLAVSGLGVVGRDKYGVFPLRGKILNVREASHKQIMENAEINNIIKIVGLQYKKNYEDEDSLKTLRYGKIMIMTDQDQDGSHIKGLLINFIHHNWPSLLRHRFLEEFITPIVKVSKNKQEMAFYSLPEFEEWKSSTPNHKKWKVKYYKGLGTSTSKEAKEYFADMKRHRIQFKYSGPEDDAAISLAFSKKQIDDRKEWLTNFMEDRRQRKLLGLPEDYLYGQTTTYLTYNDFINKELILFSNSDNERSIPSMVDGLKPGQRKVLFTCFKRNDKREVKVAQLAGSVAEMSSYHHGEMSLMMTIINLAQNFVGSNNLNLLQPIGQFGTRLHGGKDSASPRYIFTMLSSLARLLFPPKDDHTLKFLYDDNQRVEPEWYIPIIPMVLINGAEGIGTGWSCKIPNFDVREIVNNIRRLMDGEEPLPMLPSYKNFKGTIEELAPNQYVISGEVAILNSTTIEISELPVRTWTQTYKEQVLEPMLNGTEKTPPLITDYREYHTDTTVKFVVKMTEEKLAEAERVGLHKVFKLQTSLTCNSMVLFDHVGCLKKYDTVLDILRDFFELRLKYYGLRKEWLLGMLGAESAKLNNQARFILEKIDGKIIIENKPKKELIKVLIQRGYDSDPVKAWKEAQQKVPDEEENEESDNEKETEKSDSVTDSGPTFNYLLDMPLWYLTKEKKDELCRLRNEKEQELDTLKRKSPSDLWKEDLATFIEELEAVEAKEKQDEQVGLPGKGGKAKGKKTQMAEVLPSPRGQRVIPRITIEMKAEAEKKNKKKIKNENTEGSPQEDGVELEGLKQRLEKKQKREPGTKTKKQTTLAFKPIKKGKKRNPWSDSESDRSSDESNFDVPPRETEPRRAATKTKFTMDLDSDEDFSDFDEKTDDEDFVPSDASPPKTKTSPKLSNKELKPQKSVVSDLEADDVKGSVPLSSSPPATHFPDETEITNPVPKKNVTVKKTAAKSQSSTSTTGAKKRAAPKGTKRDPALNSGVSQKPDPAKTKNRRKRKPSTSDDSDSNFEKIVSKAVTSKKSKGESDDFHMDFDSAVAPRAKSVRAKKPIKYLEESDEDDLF
Procedure, shortened: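 Drug-screening kit decatenation assay: catenated DNA incubated with topoisomerase II (5 units) and test agent, with etoposide as reference. Products were resolved by gel and visualised. Inhibition was judged by catenated DNA remaining in the wells, compared with nicked circular, relaxed circular or linear DNA forms.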

Row | SMILES | Activity [1] | Activity [2] | Activity [3] | Activity [4] | Activity [5] | IC50 [6] | IC50 [7] | IC50 [8] | selectivity ratio [9] | IC50 [10] | IC50 [11] | IC50 [12] | selectivity ratio [13] | Activity [14] | inhibition [15]
1 | COc1cc([C@@H]2c3cc4c(cc3[C@@H](NC(=S)Nc3ccc(C#N)cc3)[C@H]3COC(=O)[C@H]23)OCO4)cc(OC)c1OC | inactive | inactive | inactive | inactive | inactive | – | – | – | – | – | – | – | – | – | –
2 | COc1cc([C@@H]2c3cc4c(cc3[C@H](O)[C@H]3COC(=O)[C@H]23)OCO4)cc(OC)c1OC [PODOFILOX] | – | – | – | – | – | 129 µM | – | – | – | – | – | – | – | – | –
3 | COc1ccc(NC(=S)N[C@@H]2c3cc4c(cc3[C@@H](c3cc(OC)c(OC)c(OC)c3)[C@H]3C(=O)OC[C@@H]32)OCO4)c([N+](=O)[O-])c1 | – | – | – | – | – | 35.1 µM | 12.2 µM | 39.8 µM | 6.4 | 25.6 µM | 33.4 µM | 78.4 µM | 3.1 | – | –
4 | COc1cc(NC(=S)N[C@@H]2c3cc4c(cc3[C@@H](c3cc(OC)c(OC)c(OC)c3)[C@H]3C(=O)OC[C@@H]32)OCO4)cc(OC)c1 | inactive | inactive | inactive | inactive | inactive | – | – | – | – | – | – | – | – | Non-toxic | –
5 | COc1cc([C@@H]2c3cc4c(cc3[C@@H](NC(=S)Nc3ccc(F)cc3)[C@H]3COC(=O)[C@H]23)OCO4)cc(OC)c1OC | inactive | inactive | inactive | inactive | inactive | – | – | – | – | – | – | – | – | Non-toxic | –
6 | CCOC(=O)c1ccc(NC(=S)N[C@@H]2c3cc4c(cc3[C@@H](c3cc(OC)c(OC)c(OC)c3)[C@H]3C(=O)OC[C@@H]32)OCO4)cc1 | – | – | – | – | – | > 100 µM | 2.37 µM | > 100 µM | 27 | 5.49 µM | 45.4 µM | 64 µM | 11.6 | – | –
7 | COc1cc([N+](=O)[O-])ccc1NC(=S)N[C@@H]1c2cc3c(cc2[C@@H](c2cc(OC)c(OC)c(OC)c2)[C@H]2C(=O)OC[C@@H]21)OCO3 | inactive | inactive | inactive | inactive | inactive | – | – | – | – | – | – | – | – | Non-toxic | –
8 | COc1ccc(OC)c(NC(=S)N[C@@H]2c3cc4c(cc3[C@@H](c3cc(OC)c(OC)c(OC)c3)[C@H]3C(=O)OC[C@@H]32)OCO4)c1 | inactive | inactive | inactive | inactive | inactive | – | – | – | – | – | – | – | – | Non-toxic | –
9 | COc1cc([C@@H]2c3cc4c(cc3[C@@H](NC(=S)Nc3ccc(Cl)c(Cl)c3)[C@H]3COC(=O)[C@H]23)OCO4)cc(OC)c1OC | – | – | inactive | – | – | – | 14.1 µM | 11.9 µM | – | 20 µM | 86.1 µM | > 100 µM | – | – | –
10 | COc1cc([C@@H]2c3cc4c(cc3[C@@H](O[C@@H]3O[C@@H]5CO[C@@H](C)O[C@H]5[C@H](O)[C@H]3O)[C@H]3COC(=O)[C@H]23)OCO4)cc(OC)c1O [ETOPOSIDE] | – | – | – | – | – | 38.5 µM | 5.21 µM | 49.4 µM | 5.3 | 50.3 µM | 10.9 µM | 27.6 µM | – | – | Active
11 | COc1cc([C@@H]2c3cc4c(cc3[C@@H](NC(=S)Nc3ccc(C(C)C)cc3)[C@H]3COC(=O)[C@H]23)OCO4)cc(OC)c1OC | – | – | – | – | – | 62 µM | 59.9 µM | > 100 µM | – | 84.8 µM | > 100 µM | > 100 µM | – | – | –
12 | COc1cc([C@@H]2c3cc4c(cc3[C@@H](NC(=S)Nc3c(C)cc(C)cc3C)[C@H]3COC(=O)[C@H]23)OCO4)cc(OC)c1OC | – | – | inactive | – | – | – | 10.6 µM | 19.4 µM | 6.8 | 39.8 µM | 60.3 µM | 71.7 µM | 1.8 | – | –
13 | COc1cc([C@@H]2c3cc4c(cc3[C@@H](NC(=S)Nc3ccc(C(F)(F)F)cc3)[C@H]3COC(=O)[C@H]23)OCO4)cc(OC)c1OC | – | – | – | – | – | 14.8 µM | 1.96 µM | 7.58 µM | 8.6 | 3.56 µM | 56.8 µM | 16.9 µM | 4.7 | – | Active
14 | COc1ccc(NC(=S)N[C@@H]2c3cc4c(cc3[C@@H](c3cc(OC)c(OC)c(OC)c3)[C@H]3C(=O)OC[C@@H]32)OCO4)c(OC)c1 | inactive | inactive | inactive | inactive | inactive | – | – | – | – | – | – | – | – | Non-toxic | –
15 | COc1cc([C@@H]2c3cc4c(cc3[C@@H](NC(=S)Nc3ccccc3F)[C@H]3COC(=O)[C@H]23)OCO4)cc(OC)c1OC | – | – | inactive | – | – | – | 63.3 µM | > 100 µM | – | > 100 µM | 22.4 µM | > 100 µM | – | – | –
16 | COc1ccc(NC(=S)N[C@@H]2c3cc4c(cc3[C@@H](c3cc(OC)c(OC)c(OC)c3)[C@H]3C(=O)OC[C@@H]32)OCO4)cc1OC | – | – | – | – | – | 65.5 µM | 58.8 µM | > 100 µM | – | > 100 µM | 23.7 µM | > 100 µM | – | – | –
17 | COc1cc([C@@H]2c3cc4c(cc3[C@@H](NC(=S)Nc3ccccc3C(F)(F)F)[C@H]3COC(=O)[C@H]23)OCO4)cc(OC)c1OC | – | – | – | – | – | > 100 µM | 2.34 µM | 85.7 µM | 19 | 12.9 µM | 86 µM | 44.5 µM | 3.4 | – | –
18 | COc1cc([C@@H]2c3cc4c(cc3[C@@H](NC(=S)Nc3cccc(F)c3)[C@H]3COC(=O)[C@H]23)OCO4)cc(OC)c1OC | inactive | inactive | inactive | inactive | inactive | – | – | – | – | – | – | – | – | Non-toxic | –
19 | COc1cc(NC(=S)N[C@@H]2c3cc4c(cc3[C@@H](c3cc(OC)c(OC)c(OC)c3)[C@H]3C(=O)OC[C@@H]32)OCO4)ccc1[N+](=O)[O-] | inactive | inactive | inactive | inactive | inactive | – | – | – | – | – | – | – | – | Non-toxic | –
20 | COc1cc([C@@H]2c3cc4c(cc3[C@@H](NC(=S)Nc3cccc(C(F)(F)F)c3)[C@H]3COC(=O)[C@H]23)OCO4)cc(OC)c1OC | – | – | inactive | – | – | – | 21 µM | 17.9 µM | – | 22.2 µM | 12.9 µM | > 100 µM | – | – | –
21 | COc1cc([C@@H]2c3cc4c(cc3[C@@H](NC(=S)Nc3ccc([N+](=O)[O-])cc3)[C@H]3COC(=O)[C@H]23)OCO4)cc(OC)c1OC | – | – | – | – | – | 44 µM | 7.89 µM | 31.8 µM | 7.2 | 53.1 µM | 69.6 µM | 56.7 µM | – | – | –
22 | COc1cc([C@@H]2c3cc4c(cc3[C@@H](NC(=S)Nc3ccc(OCc5ccccc5)cc3)[C@H]3COC(=O)[C@H]23)OCO4)cc(OC)c1OC | inactive | inactive | inactive | inactive | inactive | – | – | – | – | – | – | – | – | Non-toxic | –
